Test results from ChEMBL document CHEMBL1795243, “New microtubule polymerization inhibitors comprising a nitrooxymethylphenyl group” (Bioorg Med Chem, 2011).
Active and inactive are the calls of the source. No cut-off for these calls is given here.

What was measured:
HCT-116 [1] = assay: Antiproliferative activity against human HCT116 cells after 72 hrs by cell counting kit analysis; assay type: functional, cell-based; conditions: HCT-116, 72 h
Summary of the method: (§1)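 Cells grown with compound for 72 h, then growth quantified by WST-1 Cell Counting Kit. Final concentrations 1, 10, 25, 50, 100 and 200 μM. All media had 10% FBS, 37 °C, 5% CO2. Read-out IC50.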

MDA-MB-231 = assay: Antiproliferative activity against human MDA-MB-231 cells after 72 hrs by cell counting kit analysis; assay type: functional, cell-based; conditions: MDA-MB-231, 72 h; summary of the method: as §1
MCF7 = assay: Antiproliferative activity against human MCF7 cells after 72 hrs by cell counting kit analysis; assay type: functional, cell-based; conditions: MCF7, 72 h; summary of the method: as §1
SW-620 = assay: Antiproliferative activity against human SW620 cells after 72 hrs by cell counting kit analysis; assay type: functional, cell-based; conditions: SW-620, 72 h; summary of the method: as §1
SW480 = assay: Antiproliferative activity against human SW480 cells after 72 hrs by cell counting kit analysis; assay type: functional, cell-based; conditions: SW480, 72 h; summary of the method: as §1
SK-BR-3 = assay: Antiproliferative activity against human SK-BR-3 cells after 72 hrs by cell counting kit analysis; assay type: functional, cell-based; conditions: SK-BR-3, 72 h; summary of the method: as §1
HCT-116 [2] = assay: Cell cycle arrest in human HCT116 cells assessed as accumulation at G2/M phase at 40 uM after 24 hrs by FACS analysis (reference value: 10.9 %); assay type: functional
HCT-116 [3] = assay: Cell cycle arrest in human HCT116 cells assessed as accumulation at sub-G1 phase at 40 uM after 24 hrs by FACS analysis (reference value: 6.2 %); assay type: functional
HCT-116 [4] = assay: Induction of apoptosis in human HCT116 cells at 40 uM after 48 hrs using FITC-TUNEL staining by flow cytometry (reference value: 7.3 %); assay type: functional
Summary of the method: (§2)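 HCT116 at 1.0×10^6 per 60 mm dish, treated 24 or 48 h (0.4% DMSO control). Floating plus adherent cells assayed with DeadEnd Fluorometric TUNEL System, and FITC-TUNEL-positive percentage read by flow cytometry. Five independent experiments.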

HCT-116 [5] = assay: Cell cycle arrest in human HCT116 cells assessed as increase of phosphorylated histone H3 at Ser10 level at 40 uM after 24 hrs using propidium iodide staining by flow cytometry (reference value: 1.4 %); assay type: functional
HCT-116 [6] = assay: Cell cycle arrest in human HCT116 cells assessed as accumulation at G0/G1 phase at 40 uM after 24 hrs by FACS analysis (reference value: 76.5 %); assay type: functional
HCT-116 [7] = assay: Induction of apoptosis in human HCT116 cells at 40 uM after 24 hrs using FITC-TUNEL staining by flow cytometry; assay type: functional; summary of the method: as §2
HCT-116 [8] = assay: Cell cycle arrest in human HCT116 cells assessed as increase of phosphorylated histone H3 at Ser10 level at 20 to 40 uM after 24 hrs by Western blotting; assay type: functional, cell-based
Summary of the method: (§3)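 HCT116 (1.0×10^6/dish) serum-starved 24 h, then treated 24 h in serum-free medium (0.4% DMSO control). Lysed 1 h at 0 °C in modified lysis buffer (pH 8.0, 1% NP-40). 7.5 µg protein run on SDS-PAGE and PVDF blot, probed for phospho-histone H3 Ser10 and total H3, ECL detection. Five independent experiments.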

HCT-116 [9] = assay: Cell cycle arrest in human HCT116 cells assessed as accumulation at S phase at 40 uM after 24 hrs by FACS analysis (reference value: 8.5 %); assay type: functional
Tubulin (Homo sapiens) [10] = target: T1, Tubulin (Homo sapiens) (UniProt P68371+Q9H4B7+P0DPH7+P68366+Q13509+Q71U36+P04350+Q3ZCM7+P07437+P68363+Q9BQE3+Q6PEY2+Q13885+Q9BVA1+Q9BUF5); assay: Inhibition of alpha-tubulin polymerization in human HT1080 cells assessed as disruption of microtubule structures at 100 nM after 4 hrs using Hoechst staining by fluorescence microscopic analysis; assay type: cell-based; conditions: HT-1080
HCT-116 [11] = assay: Cell cycle arrest in human HCT116 cells assessed as accumulation at G0/G1 phase at 20 uM after 24 hrs by FACS analysis (reference value: 76.5 %); assay type: functional
Tubulin (Homo sapiens) [12] = target: T1, Tubulin (Homo sapiens); assay: Inhibition of alpha-tubulin polymerization in human HT1080 cells assessed as disruption of microtubule structures at 10 uM after 4 hrs using Hoechst staining by fluorescence microscopic analysis; assay type: cell-based; conditions: HT-1080
HCT-116 [13] = assay: Antitumor activity against human HCT116 cells xenografted in nude mouse assessed as inhibition of tumor growth at 80 mg/kg, ip administered at days 0, 2, 4, 7, 9, 11, 14 and 16 measured on day 21 relative to control; assay type: functional; conditions: route intraperitoneal
HCT-116 [14] = assay: Induction of apoptosis in human HCT116 cells at 20 uM after 48 hrs using FITC-TUNEL staining by flow cytometry (reference value: 7.3 %); assay type: functional; summary of the method: as §2
Tubulin (Sus scrofa) = Tubulin (Sus scrofa) (UniProt P02554+P02550); assay: Inhibition of purified porcine brain tubulin polymerization at 20 uM after 100 mins by fluorescence assay
Summary of the method: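 Porcine brain tubulin 2.0 mg/mL in General Tubulin Buffer with Tubulin Glycerol Buffer, GTP and DAPI. Added to compound prewarmed at 37 °C (final 2.0% DMSO, which is also the vehicle control). DAPI fluorescence (ex 340, em 460 nm) read kinetically over 100 min. Four independent experiments.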

HCT-116 [15] = assay: Cell cycle arrest in human HCT116 cells assessed as accumulation at G2/M phase at 20 uM after 24 hrs by FACS analysis (reference value: 10.9 %); assay type: functional
HCT-116 [16] = assay: Cell cycle arrest in human HCT116 cells assessed as accumulation at S phase at 20 uM after 24 hrs by FACS analysis (reference value: 8.5 %); assay type: functional
HCT-116 [17] = assay: Cell cycle arrest in human HCT116 cells assessed as accumulation at sub-G1 phase at 20 uM after 24 hrs by FACS analysis (reference value: 6.2 %); assay type: functional
HCT-116 [18] = assay: Cell cycle arrest in human HCT116 cells assessed as increase of phosphorylated histone H3 at Ser10 level at 20 uM after 24 hrs using propidium iodide staining by flow cytometry (reference value: 1.4 %); assay type: functional
HCT-116 [19] = assay: Induction of apoptosis in human HCT116 cells at 20 uM after 24 hrs using FITC-TUNEL staining by flow cytometry; assay type: functional; summary of the method: as §2
[20] = Antiproliferative activity against human CCD-1059SK cells at 200 uM after 72 hrs by cell counting kit analysis; assay type: cell-based; summary of the method: as §1
Mus musculus = assay: Toxicity in human HCT116 cells xenografted nude mouse assessed change in body weight at 50 to 80 mg/kg, ip administered at days 0, 2, 4, 7, 9, 11, 14 and 16 measured on day 21; assay type: organism-based, HCT-116; parameters: dose 50-80 mg/kg, route intraperitoneal; conditions: in vivo
HCT-116 [21] = assay: Cell cycle arrest in human HCT116 cells assessed as increase of phosphorylated histone H3 at Ser10 level at 150 nM after 24 hrs using propidium iodide staining by flow cytometry (reference value: 1.4 %); assay type: functional
HCT-116 [22] = assay: Induction of apoptosis in human HCT116 cells at 150 nM after 48 hrs using FITC-TUNEL staining by flow cytometry (reference value: 7.3 %); assay type: functional; summary of the method: as §2
HCT-116 [23] = assay: Cell cycle arrest in human HCT116 cells assessed as accumulation at G2/M phase at 150 nM after 24 hrs by FACS analysis (reference value: 10.9 %); assay type: functional
HCT-116 [24] = assay: Cell cycle arrest in human HCT116 cells assessed as accumulation at S phase at 150 nM after 24 hrs by FACS analysis (reference value: 8.5 %); assay type: functional
HCT-116 [25] = assay: Induction of apoptosis in human HCT116 cells at 150 nM after 24 hrs using FITC-TUNEL staining by flow cytometry; assay type: functional; summary of the method: as §2
HCT-116 [26] = assay: Cell cycle arrest in human HCT116 cells assessed as accumulation at G0/G1 phase at 150 nM after 24 hrs by FACS analysis (reference value: 76.5 %); assay type: functional
HCT-116 [27] = assay: Cell cycle arrest in human HCT116 cells assessed as accumulation at sub-G1 phase at 150 nM after 24 hrs by FACS analysis (reference value: 6.2 %); assay type: functional
HCT-116 [28] = assay: Cell cycle arrest in human HCT116 cells assessed as increase of phosphorylated histone H3 at Ser10 level at 150 nM after 24 hrs by Western blotting; assay type: functional, cell-based; summary of the method: as §3

Sequence of Tubulin (Sus scrofa) (P02550 whole entry, looked up): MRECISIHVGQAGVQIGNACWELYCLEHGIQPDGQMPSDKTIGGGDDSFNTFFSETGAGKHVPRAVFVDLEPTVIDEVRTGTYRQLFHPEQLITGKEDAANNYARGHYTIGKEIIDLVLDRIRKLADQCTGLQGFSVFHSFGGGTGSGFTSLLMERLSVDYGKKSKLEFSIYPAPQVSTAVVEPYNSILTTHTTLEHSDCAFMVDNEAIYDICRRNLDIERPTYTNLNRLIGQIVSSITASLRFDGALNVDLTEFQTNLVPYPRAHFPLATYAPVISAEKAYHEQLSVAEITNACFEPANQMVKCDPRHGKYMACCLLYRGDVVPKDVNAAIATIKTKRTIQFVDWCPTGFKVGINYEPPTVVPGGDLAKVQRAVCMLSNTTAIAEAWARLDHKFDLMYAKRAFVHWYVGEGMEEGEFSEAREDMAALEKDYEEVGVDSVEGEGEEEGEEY
Sequence of Tubulin (Sus scrofa) (P02554 whole entry, looked up): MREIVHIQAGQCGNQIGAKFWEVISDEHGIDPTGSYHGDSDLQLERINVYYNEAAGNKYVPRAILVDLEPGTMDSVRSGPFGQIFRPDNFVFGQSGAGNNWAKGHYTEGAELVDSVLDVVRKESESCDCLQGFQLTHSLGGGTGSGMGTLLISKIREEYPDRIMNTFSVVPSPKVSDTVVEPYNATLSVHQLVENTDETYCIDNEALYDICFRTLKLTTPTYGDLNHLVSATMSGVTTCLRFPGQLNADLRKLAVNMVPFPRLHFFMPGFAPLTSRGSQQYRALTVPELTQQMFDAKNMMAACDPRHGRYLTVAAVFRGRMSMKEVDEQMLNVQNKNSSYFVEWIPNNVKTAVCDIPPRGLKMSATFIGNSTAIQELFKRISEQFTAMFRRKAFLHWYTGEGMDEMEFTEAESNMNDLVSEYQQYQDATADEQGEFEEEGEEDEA

| Structure (SMILES) | IC50 (HCT-116 [1]) [µM] | IC50 (MDA-MB-231) [µM] | IC50 (MCF7) [µM] | IC50 (SW-620) [µM] | IC50 (SW480) [µM] | IC50 (SK-BR-3) [µM] | further results |
| --- | --- | --- | --- | --- | --- | --- | --- |
| O=C(Nc1ccccc1)c1ccc(CO)cc1 | 24.8 | > 100 | > 100 | > 100 | > 100 | 9.8 | – |
| CC(=O)Oc1ccccc1C(=O)Oc1ccc(CO[N+](=O)[O-])cc1 | 68 | 14.4 | > 100 | 15.1 | 19.1 | 30.5 | Activity (HCT-116 [2]): 12%; Activity (HCT-116 [3]): 15.3%; Activity (HCT-116 [4]): 3.6%; Activity (HCT-116 [5]): 1.7%; Activity (HCT-116 [6]): 53.7%; Activity (HCT-116 [7]): 4%; Activity (HCT-116 [8]): inactive; Activity (HCT-116 [9]): 18.8% |
| O=C(Oc1ccccc1)c1ccc(CO[N+](=O)[O-])cc1 | 17.9 | 47.7 | > 100 | 16.9 | 80.7 | 50.1 | – |
| O=C(Nc1ccccc1)c1cccc(CO[N+](=O)[O-])c1 | 19.3 | 8.4 | > 100 | 8.4 | 13.3 | 8.2 | – |
| O=C(Nc1ccccc1NC(=O)c1ccc(CO[N+](=O)[O-])cc1)c1ccc(CO[N+](=O)[O-])cc1 | > 100 | > 100 | > 100 | > 100 | > 100 | > 100 | – |
| CC(=O)O[C@H]1C(=O)[C@@]2(C)[C@H]([C@H](OC(=O)c3ccccc3)[C@]3(O)C[C@H](OC(=O)[C@H](O)[C@@H](NC(=O)c4ccccc4)c4ccccc4)C(C)=C1C3(C)C)[C@]1(OC(C)=O)CO[C@@H]1C[C@@H]2O | – | – | – | – | – | – | inhibition (Tubulin (Homo sapiens) [10]): inactive |
| O=C(Nc1ccccc1OC(=O)c1cccc(CO[N+](=O)[O-])c1)c1cccc(CO[N+](=O)[O-])c1 | 47.6 | 30 | > 100 | 25.8 | 22.2 | 18.5 | – |
| O=C(Nc1ccccc1)c1ccc(CO[N+](=O)[O-])cc1 | 0.6 | 0.8 | > 100 | 0.8 | 0.8 | 0.7 | Activity (HCT-116 [11]): 30.4%; inhibition (Tubulin (Homo sapiens) [12]): Active; T/C (HCT-116 [13]): 55%; Activity (HCT-116 [14]): 24.2%; inhibition (Tubulin (Sus scrofa)): Active; Activity (HCT-116 [15]): 51.8%; Activity (HCT-116 [16]): 7.4%; Activity (HCT-116 [8]): Active; Activity (HCT-116 [17]): 10.4%; Activity (HCT-116 [18]): 46.2%; Activity (HCT-116 [19]): 4%; Activity [20]: Non-toxic; Activity (Mus musculus): Non-toxic |
| O=C(Nc1ccccc1OC(=O)c1ccc(CCl)cc1)c1ccc(CCl)cc1 | 0.6 | 0.8 | 58.1 | 0.8 | 6.9 | 0.6 | – |
| O=C(Nc1ccccc1OC(=O)c1ccc(CO[N+](=O)[O-])cc1)c1ccc(CO[N+](=O)[O-])cc1 | 0.7 | 1.4 | > 100 | 0.8 | 3.8 | 0.7 | Activity (HCT-116 [11]): 52.4%; inhibition (Tubulin (Homo sapiens) [12]): Active; Activity (HCT-116 [14]): 36.4%; inhibition (Tubulin (Sus scrofa)): Active; Activity (HCT-116 [15]): 29.3%; Activity (HCT-116 [16]): 7.3%; Activity (HCT-116 [8]): Active; Activity (HCT-116 [17]): 11%; Activity (HCT-116 [18]): 26.4%; Activity (HCT-116 [19]): 4%; Activity [20]: Non-toxic |
| CC[C@]1(O)C[C@H]2CN(CCc3c([nH]c4ccccc34)[C@@](C(=O)OC)(c3cc4c(cc3OC)N(C=O)[C@H]3[C@@](O)(C(=O)OC)[C@H](OC(C)=O)[C@]5(CC)C=CCN6CC[C@]43[C@@H]65)C2)C1 [VINCRISTINE] | – | – | – | – | – | – | Activity (HCT-116 [21]): 25.3%; Activity (HCT-116 [22]): 31.6%; Activity (HCT-116 [23]): 28.6%; Activity (HCT-116 [24]): 12.5%; Activity (HCT-116 [25]): 4%; Activity (HCT-116 [26]): 35.9%; inhibition (Tubulin (Homo sapiens) [10]): Active; Activity (HCT-116 [27]): 23%; Activity (HCT-116 [28]): Active |
| O=C(Nc1cccc(OC(=O)c2ccc(CO[N+](=O)[O-])cc2)c1)c1ccc(CO[N+](=O)[O-])cc1 | 6.2 | 6.7 | > 100 | 7.6 | 8.4 | 6.3 | – |
| O=C(Nc1ccccc1)c1ccccc1 [N-PHENYLBENZAMIDE] | > 100 | > 100 | > 100 | > 100 | > 100 | > 100 | – |
| CCc1ccc(C(=O)Nc2ccccc2)cc1 | > 100 | > 100 | > 100 | > 100 | > 100 | > 100 | – |
| O=C(Nc1ccccc1)c1ccc(CCl)cc1 | 1.2 | 0.8 | 54.3 | 0.8 | 0.9 | 0.7 | – |
